Converted amounts (≈) assume the structure as drawn. The source made the active and inactive calls. The rule behind the calls is not given here.
Key:
Staphylococcus aureus [1] = experiment: Antibacterial activity against Staphylococcus aureus assessed as growth inhibition at 16 ug/ml after 24 hrs; format: functional, organism-based
How it was run: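 S. aureus grown in Mueller Hinton Broth to early exponential phase, then exposed to compound (16 μg/mL; DMSO stocks 10 mg/mL) or DMSO in duplicate, 37 °C for 24 h. OD600 read; percent normalized OD600 = (X − media blank)/(DMSO control − media blank) × 100.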

Staphylococcus aureus [2] = experiment: Bacteriostatic activity against Staphylococcus aureus ATCC 25923 after 20 hrs by broth microdilution method; format: functional; settings: ATCC 25923, 20 h
How it was run: (§1)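 Broth microdilution MIC over 128 to 1 μg/mL, run alongside methicillin, linezolid and vancomycin. MIC taken as the lowest concentration with no visible growth.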

Staphylococcus aureus [3] = experiment: Bacteriostatic activity against methicillin-resistant Staphylococcus aureus ATCC 33592 after 20 hrs by broth microdilution method; format: functional; settings: ATCC 33592, 20 h; how it was run: as §1
Enterococcus faecalis [4] = experiment: Bacteriostatic activity against Enterococcus faecalis ATCC 29212 after 20 hrs by broth microdilution method; format: functional; settings: ATCC 29212, 20 h; how it was run: as §1
Enterococcus faecalis [5] = experiment: Bacteriostatic activity against vancomycin-resistant Enterococcus faecalis ATCC 51575 after 20 hrs by broth microdilution method; format: functional; settings: ATCC 51575, 20 h; how it was run: as §1
Listeria monocytogenes = experiment: Bacteriostatic activity against Listeria monocytogenes ATCC 19115 after 20 hrs by broth microdilution method; format: functional; settings: ATCC 19115, 20 h
How it was run: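 MIC by broth microdilution across 128 to 1 μg/mL in 96-well plates, 37 °C for at least 20 h. MIC is the lowest concentration with no visible growth.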

CC1CCCCN1S(=O)(=O)c1ccc(C(=O)Nc2nnc(-c3cccs3)o2)cc1 (stereo unspecified)
growth inhibition (GI) (Staphylococcus aureus [1]): Active
MIC (Staphylococcus aureus [2]): 8 µg/mL (≈ 18.5 µM)
MIC (Staphylococcus aureus [3]): 8 µg/mL (≈ 18.5 µM)
MIC (Enterococcus faecalis [4]): 16 µg/mL (≈ 37 µM)
MIC (Enterococcus faecalis [5]): 16 µg/mL (≈ 37 µM)
MIC (Listeria monocytogenes): 16 µg/mL (≈ 37 µM)

CN(C)S(=O)(=O)c1ccc(C(=O)Nc2nnc(-c3ccc(F)cc3)o2)cc1
growth inhibition (GI) (Staphylococcus aureus [1]): Active
MIC (Staphylococcus aureus [2]): 16 µg/mL (≈ 41 µM)
MIC (Staphylococcus aureus [3]): 16 µg/mL (≈ 41 µM)
MIC (Enterococcus faecalis [4]): 32 µg/mL (≈ 82 µM)
MIC (Enterococcus faecalis [5]): 32 µg/mL (≈ 82 µM)
MIC (Listeria monocytogenes): 32 µg/mL (≈ 82 µM)

C#CCNS(=O)(=O)c1ccc(C(=O)Nc2nnc(-c3ccc(Cl)cc3)o2)cc1
growth inhibition (GI) (Staphylococcus aureus [1]): Active
MIC (Staphylococcus aureus [2]): 64 µg/mL (≈ 154 µM)
MIC (Staphylococcus aureus [3]): 32 µg/mL (≈ 76.8 µM)
MIC (Enterococcus faecalis [4]): 64 µg/mL (≈ 154 µM)
MIC (Enterococcus faecalis [5]): 64 µg/mL (≈ 154 µM)
MIC (Listeria monocytogenes): 64 µg/mL (≈ 154 µM)

O=C(Nc1nnc(-c2ccc(Cl)cc2)o1)c1ccc(S(=O)(=O)N2CCCC2)cc1
growth inhibition (GI) (Staphylococcus aureus [1]): Active
MIC (Staphylococcus aureus [2]): 16 µg/mL (≈ 37 µM)
MIC (Staphylococcus aureus [3]): 8 µg/mL (≈ 18.5 µM)
MIC (Enterococcus faecalis [4]): 16 µg/mL (≈ 37 µM)
MIC (Enterococcus faecalis [5]): 16 µg/mL (≈ 37 µM)
MIC (Listeria monocytogenes): 16 µg/mL (≈ 37 µM)

COc1cccc(-c2nnc(NC(=O)c3ccc(S(=O)(=O)N(C)CC4CCCO4)cc3)o2)c1 (stereo unspecified)
growth inhibition (GI) (Staphylococcus aureus [1]): Active
MIC (Staphylococcus aureus [2]): 32 µg/mL (≈ 67.7 µM)
MIC (Staphylococcus aureus [3]): 32 µg/mL (≈ 67.7 µM)
MIC (Enterococcus faecalis [4]): 32 µg/mL (≈ 67.7 µM)
MIC (Enterococcus faecalis [5]): 32 µg/mL (≈ 67.7 µM)
MIC (Listeria monocytogenes): 32 µg/mL (≈ 67.7 µM)

CN(C)S(=O)(=O)c1ccc(C(=O)Nc2nnc(-c3ccc(Cl)cc3)o2)cc1
growth inhibition (GI) (Staphylococcus aureus [1]): Active
MIC (Staphylococcus aureus [2]): 64 µg/mL (≈ 157 µM)
MIC (Staphylococcus aureus [3]): 32 µg/mL (≈ 78.7 µM)
MIC (Enterococcus faecalis [4]): 64 µg/mL (≈ 157 µM)
MIC (Enterococcus faecalis [5]): 64 µg/mL (≈ 157 µM)
MIC (Listeria monocytogenes): 64 µg/mL (≈ 157 µM)

O=C(Nc1nnc(-c2cccs2)o1)c1ccc(S(=O)(=O)N2CCCCC2)cc1
growth inhibition (GI) (Staphylococcus aureus [1]): Active
MIC (Staphylococcus aureus [2]): 32 µg/mL (≈ 76.5 µM)
MIC (Staphylococcus aureus [3]): 32 µg/mL (≈ 76.5 µM)
MIC (Enterococcus faecalis [4]): 16 µg/mL (≈ 38.2 µM)
MIC (Enterococcus faecalis [5]): 64 µg/mL (≈ 153 µM)
MIC (Listeria monocytogenes): 32 µg/mL (≈ 76.5 µM)

O=C(Nc1nnc(-c2ccc(Cl)cc2)o1)c1ccc(S(=O)(=O)NC2CC2)cc1
growth inhibition (GI) (Staphylococcus aureus [1]): Active
MIC (Staphylococcus aureus [2]): 16 µg/mL (≈ 38.2 µM)
MIC (Staphylococcus aureus [3]): 16 µg/mL (≈ 38.2 µM)
MIC (Enterococcus faecalis [4]): 32 µg/mL (≈ 76.4 µM)
MIC (Enterococcus faecalis [5]): 16 µg/mL (≈ 38.2 µM)
MIC (Listeria monocytogenes): 16 µg/mL (≈ 38.2 µM)

CCN(CC)S(=O)(=O)c1ccc(C(=O)Nc2nnc(-c3ccc(Cl)cc3)o2)cc1
growth inhibition (GI) (Staphylococcus aureus [1]): Active
MIC (Staphylococcus aureus [2]): 16 µg/mL (≈ 36.8 µM)
MIC (Staphylococcus aureus [3]): 16 µg/mL (≈ 36.8 µM)
MIC (Enterococcus faecalis [4]): 32 µg/mL (≈ 73.6 µM)
MIC (Enterococcus faecalis [5]): 16 µg/mL (≈ 36.8 µM)
MIC (Listeria monocytogenes): 16 µg/mL (≈ 36.8 µM)

CCOC(=O)c1nnc(NC(=O)c2ccc(S(=O)(=O)N3C[C@H](C)C[C@H](C)C3)cc2)o1
growth inhibition (GI) (Staphylococcus aureus [1]): inactive

CN(CC1CCCO1)S(=O)(=O)c1ccc(C(=O)Nc2nnc(-c3ccccc3)o2)cc1 (stereo unspecified)
growth inhibition (GI) (Staphylococcus aureus [1]): Active

C[C@@H]1CN(S(=O)(=O)c2ccc(C(=O)Nc3nnc(-c4cccs4)o3)cc2)C[C@H](C)O1
growth inhibition (GI) (Staphylococcus aureus [1]): inactive

C[C@@H]1C[C@H](C)CN(S(=O)(=O)c2ccc(-c3nnc(-c4cccs4)o3)cc2)C1
growth inhibition (GI) (Staphylococcus aureus [1]): inactive

C[C@@H]1C[C@H](C)CN(S(=O)(=O)c2ccc(C(=O)Nc3nnc(-c4cccs4)[nH]3)cc2)C1
growth inhibition (GI) (Staphylococcus aureus [1]): inactive

C[C@@H]1C[C@H](C)CN(S(=O)(=O)c2ccc(C(=O)Nc3nnc(C4CCCO4)o3)cc2)C1 (stereo partly specified)
growth inhibition (GI) (Staphylococcus aureus [1]): inactive

O=C(Nc1nnc(-c2ccco2)o1)c1ccc(S(=O)(=O)N2CCOCC2)cc1
growth inhibition (GI) (Staphylococcus aureus [1]): inactive

O=C(Nc1nnc(-c2cccs2)o1)c1ccccc1
growth inhibition (GI) (Staphylococcus aureus [1]): inactive

C[C@@H]1C[C@H](C)CN(S(=O)(=O)c2ccc(C(=O)Nc3nnc(-c4ccc(Br)cc4)o3)cc2)C1 (mixture of isomers)
growth inhibition (GI) (Staphylococcus aureus [1]): Active
MIC (Staphylococcus aureus [2]): 2 µg/mL
MIC (Staphylococcus aureus [3]): 4 µg/mL
MIC (Enterococcus faecalis [4]): 4 µg/mL
MIC (Enterococcus faecalis [5]): 4 µg/mL
MIC (Listeria monocytogenes): 4 µg/mL

C[C@@H]1C[C@H](C)CN(S(=O)(=O)c2ccc(C(=O)Nc3nnc(-c4ccc(Cl)cc4)o3)cc2)C1 (mixture of isomers)
growth inhibition (GI) (Staphylococcus aureus [1]): Active
MIC (Staphylococcus aureus [2]): 2 µg/mL
MIC (Staphylococcus aureus [3]): 1 µg/mL
MIC (Enterococcus faecalis [4]): 4 µg/mL
MIC (Enterococcus faecalis [5]): 2 µg/mL
MIC (Listeria monocytogenes): 2 µg/mL

COc1cccc(OC)c1C(=O)N[C@@H]1C(=O)N2[C@@H]1SC(C)(C)[C@@H]2C(=O)O [METHICILLIN]
MIC (Staphylococcus aureus [2]): 2 µg/mL (≈ 5.26 µM)
MIC (Staphylococcus aureus [3]): > 128 µg/mL

Reference: ChEMBL document CHEMBL4152323, “N-(1,3,4-oxadiazol-2-yl)benzamide analogs, bacteriostatic agents against methicillin- and vancomycin-resistant bacteria” (Eur J Med Chem, 2018)
